IMP-1 inh – blocks Pseudomonas aeruginosa IMP-1 metallo-beta-lactamase; inhibition, % at 5.6 µM; purified IMP-1, nitrocefin hydrolysis, epi-absorbance fluorescence; 290,000 tested, 0.45% active; AID 1556;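 active = inhibition above the mean plus 3 SD of all compounds in the same screening run, cut at about 4.5% in these data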;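 note: 0% = IMP-1 with DMSO and 100% = DMSO wells lacking enzyme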
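Assay system: purified recombinant IMP-1 beta-lactamase. Input: IMP-1 0.2 nM before substrate addition. Buffer or medium: Zinc- and detergent-supplemented HEPES buffer, pH 7.1. Schedule: 25 °C, 15 min preincubation, 25 min reaction. Signal: Epi-absorbance fluorescence, 480 nm excitation, 530 nm emission. Evaluation: percent inhibition from optical density relative to buffer-blank wells.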
PvdQ acylase – blocks Pseudomonas aeruginosa PvdQ acylase activity; purified PvdQ acylase, fluorescence plate reader; inhibition, % at 10 µM; 340,000 tested, 0.063% active; AID 488965; in the data active = inhibition above about 30%, passing the limit was not always enough;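 note: 0% = vehicle neutral wells and 100% = reference inhibitor wells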
VIM-2 inh – blocks Pseudomonas aeruginosa VIM-2 metallo-beta-lactamase | purified VIM-2, nitrocefin hydrolysis, epi-absorbance fluorescence | inhibition, % at 5.6 µM | 290,000 tested, 0.89% active | AID 1527;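 active = inhibition above the mean of all tested compounds plus 3 SD, cutoff set per screening run, cut at about 7.5% in these data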;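 note: red hydrolysis product quenches plate fluorescence so inhibitors raise well fluorescence; 0% = enzyme with DMSO and 100% = DMSO without enzyme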
PLC-beta3 inh – blocks human PLC-beta3 enzyme activity. Q01970. Purified PLC-beta3, fluorogenic substrate, fluorescence. inhibition, % at 12.2 µM. 370,000 tested, 0.18% active. AID 720704; in the data active = inhibition above about 11%;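 note: 0% = median of compound wells on plate and 100% = full blocker control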
PLCg1 inh – blocks human PLC-gamma1 enzyme activity. AID 720700. purified PLC-gamma1, fluorogenic substrate, fluorescence. inhibition, % at 12.2 µM. P19174. 370,000 tested, 0.84% active
Target sequence (P19174 whole entry, looked up): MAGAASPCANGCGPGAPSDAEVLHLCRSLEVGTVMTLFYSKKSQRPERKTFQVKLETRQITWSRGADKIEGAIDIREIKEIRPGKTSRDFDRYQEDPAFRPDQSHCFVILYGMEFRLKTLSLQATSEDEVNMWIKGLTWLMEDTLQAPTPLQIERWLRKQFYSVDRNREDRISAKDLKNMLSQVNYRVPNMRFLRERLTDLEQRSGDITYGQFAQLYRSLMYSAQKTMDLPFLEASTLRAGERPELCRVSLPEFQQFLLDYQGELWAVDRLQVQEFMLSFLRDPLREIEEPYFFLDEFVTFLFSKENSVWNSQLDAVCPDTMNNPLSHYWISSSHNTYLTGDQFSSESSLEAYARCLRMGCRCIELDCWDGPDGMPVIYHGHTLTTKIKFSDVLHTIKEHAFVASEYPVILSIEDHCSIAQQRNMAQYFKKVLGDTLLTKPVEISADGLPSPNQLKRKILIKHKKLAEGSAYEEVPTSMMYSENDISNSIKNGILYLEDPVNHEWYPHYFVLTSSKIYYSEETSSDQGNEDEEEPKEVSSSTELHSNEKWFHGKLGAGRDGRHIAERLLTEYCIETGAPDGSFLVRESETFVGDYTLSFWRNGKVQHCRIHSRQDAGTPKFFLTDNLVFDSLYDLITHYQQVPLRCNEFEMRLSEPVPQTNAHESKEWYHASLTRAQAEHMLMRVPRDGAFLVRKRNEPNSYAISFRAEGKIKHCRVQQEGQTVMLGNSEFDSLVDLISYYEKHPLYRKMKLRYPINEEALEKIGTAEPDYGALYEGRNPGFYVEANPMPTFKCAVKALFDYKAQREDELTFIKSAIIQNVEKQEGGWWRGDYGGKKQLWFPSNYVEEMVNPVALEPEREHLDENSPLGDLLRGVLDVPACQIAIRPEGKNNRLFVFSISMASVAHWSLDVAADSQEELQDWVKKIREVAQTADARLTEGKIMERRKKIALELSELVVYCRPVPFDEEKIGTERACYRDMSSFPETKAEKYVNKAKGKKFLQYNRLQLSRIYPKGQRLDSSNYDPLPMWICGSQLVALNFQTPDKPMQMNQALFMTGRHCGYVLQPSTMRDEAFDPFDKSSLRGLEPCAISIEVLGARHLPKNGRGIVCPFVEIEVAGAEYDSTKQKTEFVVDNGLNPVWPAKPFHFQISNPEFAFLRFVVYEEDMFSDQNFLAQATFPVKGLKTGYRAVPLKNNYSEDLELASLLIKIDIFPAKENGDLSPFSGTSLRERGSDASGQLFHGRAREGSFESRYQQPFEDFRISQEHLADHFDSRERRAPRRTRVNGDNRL
PLCgamma1 ctr – inhibits human PLC-gamma1 in PLC-beta3 counter-screen | purified PLC-gamma1, fluorogenic substrate, fluorescence | inhibition, % at 12.3 µM | shares compounds with PLCg1 inh | 3,300 tested, 3.1% active | AID 743258
PLCb3 confirm – confirmation of human PLC-beta3 inhibitors; 3,300 tested, 1% active; AID 743261; inhibition, % at 12.3 µM; shares compounds with PLCg1 inh; purified PLC-beta3, fluorogenic substrate fluorescence; in the data active = inhibition above about 11%
Numbers without * were called inactive. Most compounds without a hit are left out; they make up all but 2% or so of the library. Cut-off read from the data, not from the text of the source, unless noted: active = inhibition above about 9.5%; inactive = the rest.

What do the screens show for `CC(=O)N/N=C/c1cc(C)n(-c2ccc(Br)cc2)c1C`?
IMP-1 inh: -3; PvdQ acylase: -10; VIM-2 inh: -4; PLC-beta3 inh: -5; PLCg1 inh: -3

Results for Cc1ccc(-c2nc(C3CCCN(S(=O)(=O)c4ccccc4)C3)no2)cc1 (stereo unspecified) ?
PLC-beta3 inh: -1; PLCg1 inh: 3

How did CN1CCN(NC(=O)/C=C/c2cccc([N+](=O)[O-])c2)CC1 do in these assays?
IMP-1 inh: -5; PvdQ acylase: -1; VIM-2 inh: -4; PLC-beta3 inh: 2; PLCg1 inh: 12*; PLCgamma1 ctr: -10; PLCb3 confirm: -3

Results for CC(C)(C)OC(=O)C[C@@H]1C/C=C\C[C@@H](CC(=O)N(CCO)Cc2ccccc2)C(=O)NCCOC1=O ?
PvdQ acylase: 9; PLC-beta3 inh: 1; PLCg1 inh: 1

How did CCN1CCCCC(NC(C)=O)C1=O (stereo unspecified) do in these assays?
PLC-beta3 inh: -1; PLCg1 inh: 3

Results for O=C(CN1C(=O)/C(=C/c2ccc(Cl)cc2)SC1=S)NC1C=CS(=O)(=O)C1 (stereo unspecified) ?
IMP-1 inh: 0; PvdQ acylase: 3; VIM-2 inh: -2; PLC-beta3 inh: -3; PLCg1 inh: 6

Results for COc1cc(/C=N/NC(=O)c2ccc(C)nc2)cc([N+](=O)[O-])c1O ?
IMP-1 inh: -7; PvdQ acylase: -15; VIM-2 inh: -4; PLC-beta3 inh: 8; PLCg1 inh: 9.9*; PLCgamma1 ctr: 6; PLCb3 confirm: 8

Results for Cc1ccc(S(=O)(=O)N2CCOCC2)cc1NC(=O)CNCC1CCCCC1 ?
IMP-1 inh: -2; PvdQ acylase: 4; VIM-2 inh: -1; PLC-beta3 inh: 5; PLCg1 inh: 10*; PLCgamma1 ctr: -5; PLCb3 confirm: -1

Results for COC(=O)c1ccccc1NC(=O)Cn1cnc2c1c(=O)n(C)c(=O)n2C ?
PvdQ acylase: -17; PLC-beta3 inh: -1; PLCg1 inh: 10*; PLCgamma1 ctr: -9; PLCb3 confirm: -4

Results for Cc1ccc(NC(=O)CCC(=O)OCC(=O)c2ccc(Oc3ccc([N+](=O)[O-])cc3)cc2)cc1C ?
IMP-1 inh: -4; PvdQ acylase: -14; VIM-2 inh: -1; PLC-beta3 inh: 5; PLCg1 inh: 11*; PLCgamma1 ctr: 7; PLCb3 confirm: 6

Results for Cc1ccc(C(=O)c2cn[nH]c2-c2ccccc2O)cc1 ?
IMP-1 inh: -3; PvdQ acylase: -20; VIM-2 inh: -3; PLC-beta3 inh: 5; PLCg1 inh: 14*; PLCgamma1 ctr: -6; PLCb3 confirm: -4

How did Cc1ccccc1NC(=O)N(C)[C@H]1C[C@H]2c3[nH]c4c(-c5ccc6c(c5)OCO6)cccc4c3CCN2C[C@H]1[C@H](C)O do in these assays?
PLC-beta3 inh: -14; PLCg1 inh: -9

Results for O=C(O)c1ccc([N+](=O)[O-])cc1 ?
PvdQ acylase: -3; PLC-beta3 inh: -3; PLCg1 inh: 13*; PLCgamma1 ctr: -1; PLCb3 confirm: 3

Results for COC(=O)[C@]12C[C@H](CC(=O)N3CCN(C(=O)c4ccco4)CC3)C(=O)N(CCc3ccc(OC)c(OC)c3)C1=C[C@H](C(C)(C)C)O[C@@H]2C ?
PLC-beta3 inh: 3; PLCg1 inh: 4

Results for COC(=O)C[C@@H]1CC[C@H]2[C@H](COc3ccc(NC(=O)Nc4ccc(Cl)cc4)cc3C(=O)N2C)O1 ?
PLC-beta3 inh: 6; PLCg1 inh: 7

How did COc1ccc(-n2c(=S)[nH]c3cc(C(=O)N(C)Cc4ccccc4)ccc3c2=O)cc1 do in these assays?
IMP-1 inh: -3; PvdQ acylase: -1; VIM-2 inh: -2; PLC-beta3 inh: 1; PLCg1 inh: 12*; PLCgamma1 ctr: 1; PLCb3 confirm: 2

What do the screens show for `COc1cnc(-c2ccccn2)nc1Oc1c(C)cccc1C`?
IMP-1 inh: -3; PvdQ acylase: -8; VIM-2 inh: 3; PLC-beta3 inh: 1; PLCg1 inh: 3

How did COc1ccc(S(=O)(=O)Nc2c(C)nc3nc[nH]n3c2=O)cc1 do in these assays?
IMP-1 inh: -2; PvdQ acylase: -11; VIM-2 inh: -3; PLC-beta3 inh: -1; PLCg1 inh: -1

How did COc1cc(Cl)c(C)cc1NC(=O)CN(C)Cc1cccc(OC)c1OC do in these assays?
IMP-1 inh: -3; PvdQ acylase: -2; VIM-2 inh: -4; PLC-beta3 inh: -8; PLCg1 inh: 10*; PLCgamma1 ctr: -6; PLCb3 confirm: -5

How did CN(C)c1nc(OCCOC(=O)COc2ccc(Cl)cc2Cl)nc(N(C)C)n1 do in these assays?
IMP-1 inh: -2; PvdQ acylase: -11; VIM-2 inh: -3; PLC-beta3 inh: 0; PLCg1 inh: 5

Results for CCS(=O)(=O)N1CCN(Cc2ccncc2)CC1 ?
IMP-1 inh: -3; PvdQ acylase: -10; VIM-2 inh: -4; PLC-beta3 inh: 0; PLCg1 inh: -1

Results for COc1ccccc1CNC(=O)COC(=O)Cn1cnc2c1c(=O)n(C)c(=O)n2C ?
PLC-beta3 inh: 11*; PLCg1 inh: 4; PLCgamma1 ctr: -3; PLCb3 confirm: 0

Results for Cc1cc(C)c2c(=O)[nH]n(C3CC(C)N(C)CC3C)c2n1 (stereo unspecified) ?
IMP-1 inh: -4; PvdQ acylase: -11; VIM-2 inh: -2; PLC-beta3 inh: -2; PLCg1 inh: 9.7*; PLCgamma1 ctr: 2; PLCb3 confirm: -5

How did CCC(C)[C@H](NC(=O)OC(C)(C)C)C(=O)N[C@@H](Cc1ccccc1)C(=O)OC (stereo partly specified) do in these assays?
PLC-beta3 inh: 2; PLCg1 inh: 1

How did CCC(=O)Nc1cccc(NC(=S)NC(=O)c2ccccc2C)c1 do in these assays?
IMP-1 inh: 1; PvdQ acylase: 4; VIM-2 inh: 0; PLC-beta3 inh: 3; PLCg1 inh: 9.9*; PLCgamma1 ctr: 1; PLCb3 confirm: 1

Results for CCNc1nc(OC)nc(N2CCC(Cc3ccccc3)CC2)n1 ?
IMP-1 inh: -5; PvdQ acylase: 1; VIM-2 inh: -4; PLC-beta3 inh: 11*; PLCg1 inh: 4; PLCgamma1 ctr: -4; PLCb3 confirm: -4

How did O=C(NCc1ccccc1)N1CCN(Cc2nc3ccccc3c(=O)[nH]2)CC1 do in these assays?
PLC-beta3 inh: 3; PLCg1 inh: 2

Results for CCC(=O)c1ccc(OCC(O)CN2CCN(S(=O)(=O)N3CCCCC3)CC2)cc1 (stereo unspecified) ?
IMP-1 inh: -3; PvdQ acylase: -10; VIM-2 inh: -3; PLC-beta3 inh: 1; PLCg1 inh: 9.6*; PLCgamma1 ctr: -5; PLCb3 confirm: 0

What do the screens show for `O=C1c2cccc3c(N4CCCCC4)ccc(c23)C(=O)N1c1cccc(O)c1`?
IMP-1 inh: 0; PvdQ acylase: -1; VIM-2 inh: 2; PLC-beta3 inh: -341; PLCg1 inh: -215

What do the screens show for `CCc1ccc(NC(=O)C(=O)NCCN2CCN(S(C)(=O)=O)CC2)cc1`?
IMP-1 inh: -3; PvdQ acylase: -15; VIM-2 inh: -1; PLC-beta3 inh: -1; PLCg1 inh: 12*; PLCgamma1 ctr: -4; PLCb3 confirm: -1
